According to ChEMBL document CHEMBL5058577, “EUbOPEN Chemogenomics Library 2 (Multiplex)” (2022):

Tested on: U2OS
Experiment: Multiplex assay against U2OS
Format: toxicity, cell-based
Conditions: human
Procedure, shortened: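 Phenotypes for tubulin, mitochondrial mass and membrane permeability are expressed as per cents of healthy-nucleus cells. Cells were stained live at seeding with Hoechst33342, BioTracker Green Microtubule Cytoskeleton Dye, MitoTracker Red and Annexin V Alexa Fluor 680, then imaged after compound addition on a CQ1 microscope at 37°C and 5% CO2. Machine-learning gating in CellPathfinder separated Hoechst high-intensity objects from normal cells, divided normal cells by nuclear state (healthy, pyknosed, fragmented) and divided pyknosed cells into mitotic or apoptotic.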

[1] = 12 h, 1 µM, compound concentration 1 uM, replicate 1
[2] = 12 h, 1 µM, compound concentration 1 uM, replicate 2
[3] = 12 h, 10 µM, compound concentration 10 uM, replicate 1
[4] = 12 h, 10 µM, compound concentration 10 uM, replicate 2
[5] = 24 h, 1 µM, compound concentration 1 uM, replicate 1
[6] = 24 h, 1 µM, compound concentration 1 uM, replicate 2
[7] = 24 h, 10 µM, compound concentration 10 uM, replicate 1
[8] = 24 h, 10 µM, compound concentration 10 uM, replicate 2
[9] = 48 h, 1 µM, compound concentration 1 uM, replicate 1
[10] = 48 h, 1 µM, compound concentration 1 uM, replicate 2
[11] = 48 h, 10 µM, compound concentration 10 uM, replicate 1
[12] = 48 h, 10 µM, compound concentration 10 uM, replicate 2

In the case of COc1cc(NC(=O)CCN2CCC(OC(=O)Nc3ccccc3-c3ccccc3)CC2)c(Cl)cc1CNC[C@H](O)c1ccc(O)c2[nH]c(=O)ccc12 [BATEFENTEROL], the “Population Apoptotic (%)” value [1] is reported as 68%, the “Population Fragmented Nuclei (%)” value [1] is reported as 29% and the “Population Healthy Nuclei (%)” value [1] is reported as 49%. For the same compound, the “Population Hoechst High Intensity Objects (%)” value [1] was 4%, the “Population Membrane Permeable-Phenotype (%)” value [1] was 5% and the “Population Mitochondria Different-Phenotype (%)” value [1] was 5%. For the same compound, the “Population Mitotic Cells (%)” value [1] was 31%, the “Population Normal (%)” value [1] was 95% and the “Population Pyknosed Nuclei (%)” value [1] was 21%. The “Population Tubulin-Different-Phenotype (%)” value [1] was 4%, the “Total Cell Count” value [1] was 159 and the “Population Apoptotic (%)” value [2] was 85%. The “Population Fragmented Nuclei (%)” value [2] was 14%, the “Population Healthy Nuclei (%)” value [2] was 78% and the “Population Hoechst High Intensity Objects (%)” value [2] was 1%. For the same compound, the “Population Membrane Permeable-Phenotype (%)” value [2] was 9%, the “Population Mitochondria Different-Phenotype (%)” value [2] was 6% and the “Population Mitotic Cells (%)” value [2] was 14%. The “Population Normal (%)” value [2] was 98%, the “Population Pyknosed Nuclei (%)” value [2] was 7% and the “Population Tubulin-Different-Phenotype (%)” value [2] was 7%. The “Total Cell Count” value [2] was 98, the “Population Apoptotic (%)” value [3] was 72% and the “Population Fragmented Nuclei (%)” value [3] was 37%. For the same compound, the “Population Healthy Nuclei (%)” value [3] was 44%, the “Population Hoechst High Intensity Objects (%)” value [3] was 6% and the “Population Membrane Permeable-Phenotype (%)” value [3] was 60%. For the same compound, the “Population Mitochondria Different-Phenotype (%)” value [3] was 67%, the “Population Mitotic Cells (%)” value [3] was 27% and the “Population Normal (%)” value [3] was 93%. For the same compound, the “Population Pyknosed Nuclei (%)” value [3] was 18%, the “Population Tubulin-Different-Phenotype (%)” value [3] was 75% and the “Total Cell Count” value [3] was 196. For the same compound, the “Population Apoptotic (%)” value [4] was 88%, the “Population Fragmented Nuclei (%)” value [4] was 18% and the “Population Healthy Nuclei (%)” value [4] was 59%. The “Population Hoechst High Intensity Objects (%)” value [4] was 7%, the “Population Membrane Permeable-Phenotype (%)” value [4] was 57% and the “Population Mitochondria Different-Phenotype (%)” value [4] was 95%. The “Population Mitotic Cells (%)” value [4] was 11%, the “Population Normal (%)” value [4] was 92% and the “Population Pyknosed Nuclei (%)” value [4] was 22%. For the same compound, the “Population Tubulin-Different-Phenotype (%)” value [4] was 97%, the “Total Cell Count” value [4] was 82 and the “Population Apoptotic (%)” value [5] was 74%. For the same compound, the “Population Fragmented Nuclei (%)” value [5] was 27%, the “Population Healthy Nuclei (%)” value [5] was 55% and the “Population Hoechst High Intensity Objects (%)” value [5] was 2%. The “Population Membrane Permeable-Phenotype (%)” value [5] was 9%, the “Population Mitochondria Different-Phenotype (%)” value [5] was 9% and the “Population Mitotic Cells (%)” value [5] was 25%. The “Population Normal (%)” value [5] was 97%, the “Population Pyknosed Nuclei (%)” value [5] was 17% and the “Population Tubulin-Different-Phenotype (%)” value [5] was 5%. The “Total Cell Count” value [5] was 182, the “Population Apoptotic (%)” value [6] was 100% and the “Population Fragmented Nuclei (%)” value [6] was 12%. The “Population Healthy Nuclei (%)” value [6] was 75%, the “Population Hoechst High Intensity Objects (%)” value [6] was 1% and the “Population Membrane Permeable-Phenotype (%)” value [6] was 5%. For the same compound, the “Population Mitochondria Different-Phenotype (%)” value [6] was 6%, the “Population Mitotic Cells (%)” value [6] was 0% and the “Population Normal (%)” value [6] was 98%. For the same compound, the “Population Pyknosed Nuclei (%)” value [6] was 11%, the “Population Tubulin-Different-Phenotype (%)” value [6] was 2% and the “Total Cell Count” value [6] was 103. For the same compound, the “Population Apoptotic (%)” value [7] was 79%, the “Population Fragmented Nuclei (%)” value [7] was 38% and the “Population Healthy Nuclei (%)” value [7] was 38%. The “Population Hoechst High Intensity Objects (%)” value [7] was 4%, the “Population Membrane Permeable-Phenotype (%)” value [7] was 32% and the “Population Mitochondria Different-Phenotype (%)” value [7] was 59%. The “Population Mitotic Cells (%)” value [7] was 20%, the “Population Normal (%)” value [7] was 95% and the “Population Pyknosed Nuclei (%)” value [7] was 22%. The “Population Tubulin-Different-Phenotype (%)” value [7] was 44%, the “Total Cell Count” value [7] was 199 and the “Population Apoptotic (%)” value [8] was 73%. The “Population Fragmented Nuclei (%)” value [8] was 29%, the “Population Healthy Nuclei (%)” value [8] was 42% and the “Population Hoechst High Intensity Objects (%)” value [8] was 9%. For the same compound, the “Population Membrane Permeable-Phenotype (%)” value [8] was 52%, the “Population Mitochondria Different-Phenotype (%)” value [8] was 91% and the “Population Mitotic Cells (%)” value [8] was 26%. For the same compound, the “Population Normal (%)” value [8] was 90%, the “Population Pyknosed Nuclei (%)” value [8] was 27% and the “Population Tubulin-Different-Phenotype (%)” value [8] was 91%. For the same compound, the “Total Cell Count” value [8] was 93, the “Population Apoptotic (%)” value [9] was 82% and the “Population Fragmented Nuclei (%)” value [9] was 26%. The “Population Healthy Nuclei (%)” value [9] was 54%, the “Population Hoechst High Intensity Objects (%)” value [9] was 3% and the “Population Membrane Permeable-Phenotype (%)” value [9] was 3%. The “Population Mitochondria Different-Phenotype (%)” value [9] was 5%, the “Population Mitotic Cells (%)” value [9] was 17% and the “Population Normal (%)” value [9] was 96%. For the same compound, the “Population Pyknosed Nuclei (%)” value [9] was 19%, the “Population Tubulin-Different-Phenotype (%)” value [9] was 3% and the “Total Cell Count” value [9] was 242. The “Population Apoptotic (%)” value [10] was 85%, the “Population Fragmented Nuclei (%)” value [10] was 17% and the “Population Healthy Nuclei (%)” value [10] was 64%. The “Population Hoechst High Intensity Objects (%)” value [10] was 4%, the “Population Mitochondria Different-Phenotype (%)” value [10] was 1% and the “Population Mitotic Cells (%)” value [10] was 14%. The “Population Normal (%)” value [10] was 95%, the “Population Pyknosed Nuclei (%)” value [10] was 17% and the “Population Tubulin-Different-Phenotype (%)” value [10] was 1%. The “Total Cell Count” value [10] was 123, the “Population Apoptotic (%)” value [11] was 92% and the “Population Fragmented Nuclei (%)” value [11] was 41%. For the same compound, the “Population Healthy Nuclei (%)” value [11] was 39%, the “Population Hoechst High Intensity Objects (%)” value [11] was 6% and the “Population Membrane Permeable-Phenotype (%)” value [11] was 31%. For the same compound, the “Population Mitochondria Different-Phenotype (%)” value [11] was 43%, the “Population Mitotic Cells (%)” value [11] was 7% and the “Population Normal (%)” value [11] was 93%. For the same compound, the “Population Pyknosed Nuclei (%)” value [11] was 18%, the “Population Tubulin-Different-Phenotype (%)” value [11] was 23% and the “Total Cell Count” value [11] was 221. The “Population Apoptotic (%)” value [12] was 94%, the “Population Fragmented Nuclei (%)” value [12] was 29% and the “Population Healthy Nuclei (%)” value [12] was 32%. For the same compound, the “Population Hoechst High Intensity Objects (%)” value [12] was 10%, the “Population Membrane Permeable-Phenotype (%)” value [12] was 38% and the “Population Mitochondria Different-Phenotype (%)” value [12] was 70%. For the same compound, the “Population Mitotic Cells (%)” value [12] was 5%, the “Population Normal (%)” value [12] was 89% and the “Population Pyknosed Nuclei (%)” value [12] was 37%. The “Population Tubulin-Different-Phenotype (%)” value [12] was 48% and the “Total Cell Count” value [12] was 105.
With CSCC[C@H](NC=O)C(=O)N[C@@H](CC(C)C)C(=O)N[C@@H](Cc1ccccc1)C(=O)O the “Population Apoptotic (%)” value [1] was 73%, the “Population Fragmented Nuclei (%)” value [1] was 29% and the “Population Mitochondria Different-Phenotype (%)” value [1] was 4%. For the same compound, the “Population Mitotic Cells (%)” value [1] was 26%, the “Total Cell Count” value [1] was 254 and the “Population Apoptotic (%)” value [2] was 100%. The “Population Fragmented Nuclei (%)” value [2] was 17%, the “Population Healthy Nuclei (%)” value [2] was 75% and the “Population Mitochondria Different-Phenotype (%)” value [2] was 3%. The “Population Mitotic Cells (%)” value [2] was 0%, the “Total Cell Count” value [2] was 135 and the “Population Apoptotic (%)” value [3] was 69%. The “Population Fragmented Nuclei (%)” value [3] was 23%, the “Population Healthy Nuclei (%)” value [3] was 70% and the “Population Mitochondria Different-Phenotype (%)” value [3] was 1%. For the same compound, the “Population Mitotic Cells (%)” value [3] was 30%, the “Total Cell Count” value [3] was 202 and the “Population Apoptotic (%)” value [4] was 90%. The “Population Fragmented Nuclei (%)” value [4] was 16%, the “Population Healthy Nuclei (%)” value [4] was 74% and the “Population Membrane Permeable-Phenotype (%)” value [4] was 4%. The “Population Mitochondria Different-Phenotype (%)” value [4] was 2%, the “Total Cell Count” value [4] was 123 and the “Population Apoptotic (%)” value [5] was 91%. The “Population Fragmented Nuclei (%)” value [5] was 24%, the “Population Mitochondria Different-Phenotype (%)” value [5] was 3% and the “Population Mitotic Cells (%)” value [5] was 8%. The “Total Cell Count” value [5] was 288, the “Population Apoptotic (%)” value [6] was 90% and the “Population Fragmented Nuclei (%)” value [6] was 17%. The “Population Healthy Nuclei (%)” value [6] was 75%, the “Population Mitochondria Different-Phenotype (%)” value [6] was 0% and the “Total Cell Count” value [6] was 147. The “Population Apoptotic (%)” value [7] was 76%, the “Population Fragmented Nuclei (%)” value [7] was 23% and the “Population Healthy Nuclei (%)” value [7] was 68%. For the same compound, the “Population Mitochondria Different-Phenotype (%)” value [7] was 1%, the “Population Mitotic Cells (%)” value [7] was 23% and the “Total Cell Count” value [7] was 247. For the same compound, the “Population Apoptotic (%)” value [8] was 100%, the “Population Fragmented Nuclei (%)” value [8] was 19% and the “Population Healthy Nuclei (%)” value [8] was 70%. The “Population Membrane Permeable-Phenotype (%)” value [8] was 8%, the “Population Mitochondria Different-Phenotype (%)” value [8] was 2% and the “Population Mitotic Cells (%)” value [8] was 0%. The “Total Cell Count” value [8] was 147, the “Population Fragmented Nuclei (%)” value [9] was 16% and the “Population Healthy Nuclei (%)” value [9] was 75%. The “Population Membrane Permeable-Phenotype (%)” value [9] was 4%, the “Population Mitochondria Different-Phenotype (%)” value [9] was 3% and the “Population Mitotic Cells (%)” value [9] was 15%. The “Total Cell Count” value [9] was 411, the “Population Fragmented Nuclei (%)” value [10] was 18% and the “Population Healthy Nuclei (%)” value [10] was 68%. The “Population Mitochondria Different-Phenotype (%)” value [10] was 1%, the “Population Mitotic Cells (%)” value [10] was 3% and the “Total Cell Count” value [10] was 202. For the same compound, the “Population Apoptotic (%)” value [11] was 90%, the “Population Fragmented Nuclei (%)” value [11] was 20% and the “Population Healthy Nuclei (%)” value [11] was 70%. The “Population Membrane Permeable-Phenotype (%)” value [11] was 4%, the “Population Mitochondria Different-Phenotype (%)” value [11] was 2% and the “Population Mitotic Cells (%)” value [11] was 9%. For the same compound, the “Total Cell Count” value [11] was 362, the “Population Apoptotic (%)” value [12] was 100% and the “Population Fragmented Nuclei (%)” value [12] was 53%. For the same compound, the “Population Healthy Nuclei (%)” value [12] was 25%, the “Population Membrane Permeable-Phenotype (%)” value [12] was 80% and the “Population Mitochondria Different-Phenotype (%)” value [12] was 50%. The “Population Mitotic Cells (%)” value [12] was 0% and the “Total Cell Count” value [12] was 41.
